Laboratory results: ChEMBL document CHEMBL3792371 (Bioorg Med Chem Lett, 2016)

Assays:
Rattus norvegicus [1] = organism: Rattus norvegicus; assay: Selectivity ratio of Ki for DAT in rat striatal synaptosomes to Ki for VMAT2 in rat striatal synaptic vesicle; format: subcellular
How it was run: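 Ratio of DAT Ki to VMAT2 Ki. […] 10 nM [3H]DA then added for 10 min at 34°C. Nonspecific uptake measured with 10 µM GBR 12909. VMAT2 Ki from vesicular [3H]DA uptake.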

[2] = biological target: Synaptic vesicular amine transporter (Rattus norvegicus, UniProt Q01827); assay: Inhibition of VMAT2 in rat striatal synaptic vesicle assessed as reduction of [3H]dopamine uptake after 8 mins by liquid scintillation spectrometric method
How it was run: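 Vesicles prepared from rat striata by sucrose homogenisation, osmotic shock and differential centrifugation. Inhibitor at 0.1 nM–10 mM with 0.1 µM [3H]DA. Filtration, then scintillation counting. n = 3–4 rats.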

[3] = biological target: Sodium-dependent dopamine transporter (Rattus norvegicus, UniProt P23977); assay: Inhibition of DAT in rat striatal synaptosomes assessed as reduction of [3H]dopamine uptake preincubated for 5 mins followed by [3H]dopamine addition measured after 10 mins by liquid scintillation spectrometric method; format: subcellular, Striatum
How it was run: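 Rat striatum homogenized in ice-cold 0.32 M sucrose with 5 mM NaHCO3 (pH 7.4), spun at 2000g and then 20,000g. Synaptosomes (20 µg protein) were resuspended in oxygenated Krebs'-HEPES buffer (pH 7.4) with pargyline and ascorbic acid. Inhibitor was 0.1 nM–1 mM final (7–9 concentrations), run in duplicate at 34 °C. [3H]DA was 10 nM final. Nonspecific uptake was defined with 10 µM GBR 12909. Reactions were filtered on GF/B filters. Specific uptake was expressed as % of control, n = 3–4 rats.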

[4] = biological target: Sodium-dependent serotonin transporter (Rattus norvegicus, UniProt P31652); assay: Inhibition of SERT in rat striatal synaptosomes assessed as reduction of [3H]5-HT uptake preincubated for 5 mins followed by [3H]5-HT addition measured after 10 mins by liquid scintillation spectrometric method; format: subcellular, Striatum
How it was run: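 Rat striatal synaptosomes were made as for the DAT assay: 20 µg protein in oxygenated Krebs'-HEPES buffer (pH 7.4) containing pargyline and ascorbic acid. Inhibitor was 0.1 nM–1 mM final (7–9 concentrations), run in duplicate at 34 °C. [3H]5-HT was 10 nM final. Nonspecific uptake was defined with 10 µM fluoxetine. Filters were washed with ice-cold Krebs' buffer containing 1 mM catechol. Specific uptake was expressed as % of control, n = 4 rats.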

Rattus norvegicus [5] = organism: Rattus norvegicus; assay: Selectivity ratio of Ki for SERT in rat striatal synaptosomes to Ki for VMAT2 in rat striatal synaptic vesicle; format: subcellular
How it was run: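 Ratio of SERT Ki to VMAT2 Ki. […] 10 nM [3H]5-HT then added for 10 min at 34°C. Nonspecific uptake measured with 10 µM fluoxetine. n = 4 rats. VMAT2 Ki from vesicular [3H]DA uptake.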

Sequence of Synaptic vesicular amine transporter (Q01827 whole entry): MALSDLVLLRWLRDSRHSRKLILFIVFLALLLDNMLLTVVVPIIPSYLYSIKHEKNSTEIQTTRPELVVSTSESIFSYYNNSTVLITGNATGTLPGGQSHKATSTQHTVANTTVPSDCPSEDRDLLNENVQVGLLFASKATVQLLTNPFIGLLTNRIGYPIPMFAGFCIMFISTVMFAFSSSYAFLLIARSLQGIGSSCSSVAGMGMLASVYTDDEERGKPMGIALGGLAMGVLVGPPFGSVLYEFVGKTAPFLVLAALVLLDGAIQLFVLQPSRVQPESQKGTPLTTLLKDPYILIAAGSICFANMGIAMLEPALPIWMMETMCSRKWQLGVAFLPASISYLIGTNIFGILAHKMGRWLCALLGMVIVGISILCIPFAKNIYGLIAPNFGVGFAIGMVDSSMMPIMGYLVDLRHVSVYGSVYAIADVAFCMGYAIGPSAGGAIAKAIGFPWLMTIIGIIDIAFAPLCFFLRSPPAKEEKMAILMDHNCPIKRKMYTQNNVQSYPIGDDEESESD
Sequence of Sodium-dependent serotonin transporter (P31652 whole entry): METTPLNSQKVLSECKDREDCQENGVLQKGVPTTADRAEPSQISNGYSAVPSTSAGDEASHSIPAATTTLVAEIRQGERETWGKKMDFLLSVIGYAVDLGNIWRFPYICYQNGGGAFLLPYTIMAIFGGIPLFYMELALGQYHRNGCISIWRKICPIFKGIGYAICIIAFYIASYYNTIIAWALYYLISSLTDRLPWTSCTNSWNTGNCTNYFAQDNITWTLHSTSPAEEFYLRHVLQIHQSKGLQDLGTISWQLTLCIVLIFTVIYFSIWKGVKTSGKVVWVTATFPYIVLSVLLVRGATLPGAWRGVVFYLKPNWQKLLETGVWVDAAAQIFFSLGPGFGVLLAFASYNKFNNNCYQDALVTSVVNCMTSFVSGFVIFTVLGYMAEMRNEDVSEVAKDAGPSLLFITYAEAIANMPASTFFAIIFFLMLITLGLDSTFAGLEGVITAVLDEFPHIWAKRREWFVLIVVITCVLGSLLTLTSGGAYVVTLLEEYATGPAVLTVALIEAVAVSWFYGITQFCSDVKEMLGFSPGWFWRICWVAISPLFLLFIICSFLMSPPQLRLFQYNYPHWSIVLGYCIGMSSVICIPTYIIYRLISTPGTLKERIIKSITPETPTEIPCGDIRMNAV
Sequence of Sodium-dependent dopamine transporter (P23977 whole entry): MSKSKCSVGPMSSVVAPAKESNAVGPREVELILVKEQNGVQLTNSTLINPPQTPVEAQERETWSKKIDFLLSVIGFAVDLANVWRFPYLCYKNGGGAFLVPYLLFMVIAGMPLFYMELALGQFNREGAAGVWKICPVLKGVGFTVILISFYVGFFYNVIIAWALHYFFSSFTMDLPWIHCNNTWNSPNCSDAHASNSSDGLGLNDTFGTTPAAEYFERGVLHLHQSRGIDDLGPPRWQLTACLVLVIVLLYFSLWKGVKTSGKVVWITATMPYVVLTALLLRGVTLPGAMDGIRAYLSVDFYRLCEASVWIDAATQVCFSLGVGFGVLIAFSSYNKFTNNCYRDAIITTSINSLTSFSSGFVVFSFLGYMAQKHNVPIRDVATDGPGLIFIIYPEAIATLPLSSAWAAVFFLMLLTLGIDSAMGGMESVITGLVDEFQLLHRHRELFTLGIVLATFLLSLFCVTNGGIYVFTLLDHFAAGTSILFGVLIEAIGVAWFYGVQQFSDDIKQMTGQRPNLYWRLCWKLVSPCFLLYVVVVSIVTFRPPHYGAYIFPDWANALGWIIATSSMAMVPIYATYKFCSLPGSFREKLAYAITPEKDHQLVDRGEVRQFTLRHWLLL

Row | SMILES | Ratio Ki (Rattus norvegicus [1]) | Ki [2] [nM] | Ki [3] [nM] | Ki [4] [nM] | Ratio Ki (Rattus norvegicus [5])
1 | CN1[C@@H](CCc2ccc(O)cc2)CCC[C@H]1CCc1ccc(OCCF)cc1 | 96 | 31 | 2970 | 10400 | 335
2 | Oc1ccc(CC[C@H]2CCC[C@@H](CCc3ccc(OCCF)cc3)N2)cc1 |  | 32 | 1660 | 1050 | 
3 | OC[C@H](O)CN1[C@@H](CCc2ccc(O)cc2)CCC[C@H]1CCc1ccc(O)cc1 |  | 39 | 1430 | 12900 | 331
4 | CN1[C@@H](CCc2ccc(OCCF)cc2)CCC[C@H]1CCc1ccc(OCCF)cc1 |  | 140 | 3430 | 7430 | 
5 | COc1ccc(CC[C@H]2CCC[C@@H](CCc3ccc(OC)cc3)N2C[C@@H](O)CO)cc1 |  |  | 1440 | 9360 | 
6 | CC(=O)Oc1ccc(CC[C@H]2CCC[C@@H](CCc3ccc(OC(C)=O)cc3)N2)cc1 |  | 220 | 1470 | 2130 | 
7 | FCCOc1ccc(CC[C@H]2CCC[C@@H](CCc3ccc(OCCF)cc3)N2)cc1 |  | 40 | 1670 | 640 | 
8 | CN1[C@@H](CCc2ccccc2)CCC[C@H]1CCc1ccccc1 [LOBELANE] |  |  | 1050 | 3600 | 
9 | OC[C@H](O)CN1[C@@H](CCc2ccc(O)cc2)CCC[C@H]1CCc1ccc(OCCF)cc1 | 87 | 63 | 5470 | 1430 | 
10 | CN1[C@@H](CCc2ccc(O)cc2)CCC[C@H]1CCc1ccc(O)cc1 |  | 46 | 1350 | 12000 | 260
11 | CC(=O)Oc1ccc(CC[C@H]2CCC[C@@H](CCc3ccc(OC(C)=O)cc3)N2C)cc1 |  | 71 | 2130 | 11600 | 163
12 | Oc1ccc(CC[C@H]2CCC[C@@H](CCc3ccc(O)cc3)N2)cc1 |  | 31 | 866 | 1030 | 
13 | OC[C@H](O)CN1[C@@H](CCc2ccc(OCCF)cc2)CCC[C@H]1CCc1ccc(OCCF)cc1 | 30 | 120 | 3690 | 33000 | 275
